WT yeast gro inh: growth inhibition of WT yeast, mitochondrial fusion screen; mitochondrial fusion phenotypic screen, WT strain; inhibition, % at 10 µM; 190,000 compounds, 2.1% hits; AID 1362; in the data active = inhibition above about 58%; tested in S. cerevisiae
RAM inhibit: inhibitors of the yeast RAM network | S. cerevisiae dse1pr::URA3 reporter, 5-FOA growth OD615, 2 d; analog-sensitive cbk1-as2 kinase mutant strain | inhibition, % at 50 µM | 190,000 compounds, 1.8% hits | AID 868;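 active = inhibition above a set limit, 3 SD over mean compound inhibition, cut at about 8.4% in these data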;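 also: inhibition rescues growth on 5-FOA so higher OD means more RAM inhibition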
Cl transport mod: modulates chloride dependent transport by human KCC2; Q9H2X9; KCC2 cells, thallium flux FluoZin-2 fluorescence; B-score of Tl+ flux slope (higher = more flux/activation; lower = inhibition) at 10 µM; 190,000 compounds, 2.2% hits; AID 1456;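 active = thallium flux slope and its plate-corrected score both differing from the plate sample mean at a set confidence after two filtering rounds, in either direction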;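 also: slope of fluorescence scaled to starting intensity during 10 to 20 s after thallium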
Target sequence (Q9H2X9 whole entry, looked up): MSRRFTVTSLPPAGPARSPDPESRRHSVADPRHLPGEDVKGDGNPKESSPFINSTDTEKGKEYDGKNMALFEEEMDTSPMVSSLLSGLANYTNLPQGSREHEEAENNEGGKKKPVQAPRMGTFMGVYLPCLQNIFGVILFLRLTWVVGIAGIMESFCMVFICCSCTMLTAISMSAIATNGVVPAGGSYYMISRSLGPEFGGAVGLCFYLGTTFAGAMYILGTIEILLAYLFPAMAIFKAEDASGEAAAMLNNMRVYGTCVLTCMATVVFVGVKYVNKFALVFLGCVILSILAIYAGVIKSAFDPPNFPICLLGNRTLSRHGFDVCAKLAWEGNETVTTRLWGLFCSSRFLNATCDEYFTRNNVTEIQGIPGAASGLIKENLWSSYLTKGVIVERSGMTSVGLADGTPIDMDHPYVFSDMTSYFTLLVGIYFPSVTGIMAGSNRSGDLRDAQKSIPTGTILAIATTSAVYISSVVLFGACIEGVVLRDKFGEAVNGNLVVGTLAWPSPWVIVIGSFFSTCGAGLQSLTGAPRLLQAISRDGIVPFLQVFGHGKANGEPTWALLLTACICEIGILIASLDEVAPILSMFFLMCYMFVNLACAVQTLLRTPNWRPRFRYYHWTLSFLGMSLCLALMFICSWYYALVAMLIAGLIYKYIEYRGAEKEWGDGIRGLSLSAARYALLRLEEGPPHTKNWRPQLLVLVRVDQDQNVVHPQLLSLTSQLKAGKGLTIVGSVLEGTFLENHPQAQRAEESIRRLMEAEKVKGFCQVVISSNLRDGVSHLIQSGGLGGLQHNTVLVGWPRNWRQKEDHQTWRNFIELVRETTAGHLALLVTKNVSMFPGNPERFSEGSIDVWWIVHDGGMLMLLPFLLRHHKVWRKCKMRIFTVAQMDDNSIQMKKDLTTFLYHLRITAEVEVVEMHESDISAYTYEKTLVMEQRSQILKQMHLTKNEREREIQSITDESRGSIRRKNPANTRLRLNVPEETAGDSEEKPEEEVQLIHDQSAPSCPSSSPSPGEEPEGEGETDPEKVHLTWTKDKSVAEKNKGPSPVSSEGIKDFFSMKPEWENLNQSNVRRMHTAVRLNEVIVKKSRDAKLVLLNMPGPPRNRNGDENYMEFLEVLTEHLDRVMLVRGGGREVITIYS
Yeast life ext: extends the lifespan of yeast | S. cerevisiae growth with nicotinamide, OD615; deaD strain in restrictive glucose medium | inhibition of the nicotinamide effect, % at 10 µM | 130,000 compounds, 0.68% hits | AID 775;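 active = inhibition above a set limit, placed 3 SD over the median of all compounds, cut at about 26% in these data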
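Material: Modified budding yeast, DeaD strain | Medium: Restrictive glucose medium | Probe or stimulus: 1.5 mM nicotinamide | Dosing: Single dose 10 µM compound, 0.25% DMSO | Times: 48 h at 30 °C | Technique: OD615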
BB579 growth dn: chemicals that inhibit yeast BB579 growth in restrictive medium (lifespan-shortening candidates). S. cerevisiae BB579 growth, OD615, 48 h. inhibition, % at 10 µM. 140,000 compounds, 0.51% hits. AID 804;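 active = inhibition above a set limit, 3 SD over the mean compound inhibition, cut at about 44% in these data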
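Detection: OD615 turbidity measurement; Material: Saccharomyces cerevisiae DeaD strain BB579, replicative lifespan model yeast; Timing: 48 h exposure, 30 °C; Doses: single 10 µM dose; Medium: CSMM-D restrictive synthetic medium containing dextrose (glucose); Controls: amphotericin B at 10 µg/mL as positive control.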
KCC2 sec1: confirmation of human KCC2 transport modulators; shares compounds with Cl transport mod; HEK293-KCC2, thallium flux, FluoZin2 fluorescence; hits give high values; normalised thallium flux (F/F0 slope) at 10 µM; 3,700 compounds, 15% hits;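 active = thallium flux slope above the same plate's solvent-only control mean plus 3 SD; inconclusive = the two replicate wells disagree; inactive = no significant difference from solvent-only control wells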
KCC2 bumet counter: thallium flux persisting under bumetanide in KCC2 cells, counter-screen secondary assay. shares compounds with Cl transport mod. HEK293-KCC2 + bumetanide/ouabain, thallium flux FluoZin2; hits give high values. normalized thallium flux at 10 µM. 3,700 compounds, 49% hits. AID 1714;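 active = thallium entry rate above the same plate's blocked-transporter control wells by more than 3 SD; inconclusive = the two repeat wells disagree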;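 also: raw slope of fluorescence over initial fluorescence between 10 and 20 s after thallium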
KCC2 sec2: confirmation of human KCC2 transport modulators. shares compounds with Cl transport mod. HEK293-KCC2, thallium flux FluoZin2 fluorescence; actives lie on both sides; F/F0 rise rate, 10–20 s post-thallium. normalized thallium flux at 10 µM. 3,700 compounds, 23% hits. AID 1715;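 active = thallium flux slope more than 3 SD above or below the plate's solvent-only control mean, mostly below; inconclusive = the two repeat wells disagreed; inactive = no significant shift from solvent-only controls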
HEK293 Tl flux: counter-screen for KCC2 modulators: effect in parental HEK293 cells. 3,700 compounds, 46% hits. shares compounds with Cl transport mod. thallium flux FluoZin2, ouabain; baseline-ratio fluorescence slope, 10–20 s after thallium. AID 1716. thallium flux rate (normalised fluorescence) at 10 µM;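 active = thallium flux rate significantly above the same plate's solvent-only control wells, beyond their mean plus 3 SD; inconclusive = the two replicate wells gave conflicting results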
KCC2 ouabain: KCC2 (human) modulation, ouabain retest | shares compounds with Cl transport mod | raw Tl+ flux slope (below DMSO = inhibition, above = activation) at 10 µM | AID 1717 | 3,700 compounds, 48% hits | HEK293-KCC2, thallium flux FluoZin2 fluorescence; bidirectional: low = inhibitor, high = activator;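 active = thallium flux slope beyond 3 SD from same-plate DMSO control mean in most replicates, usually higher, sometimes lower; inconclusive = repeat tests gave conflicting results; inactive = no significant difference from controls in most replicates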;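 also: slope of initial-normalized fluorescence between seconds 10 and 20 after thallium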
HEK counter2: parental HEK flux effect, counter-screen 2; shares compounds with Cl transport mod; HEK293 parental, thallium flux FluoZin-2 fluorescence slope; thallium flux slope at 10 µM; 3,700 compounds, 33% hits;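 active = thallium flux slope above the same plate's solvent-control mean plus 3 SD in both duplicate wells; inconclusive = duplicate wells that disagreed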;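 also: run without ouabain in cells lacking the KCC2 cotransporter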
Numbers stand for hits; n = inactive; u = inconclusive; x = no result shown. Most compounds without a hit are left out; they make up all but 5.5% or so of the library.

SMILES | WT yeast gro inh | RAM inhibit | Cl transport mod | Yeast life ext | BB579 growth dn | KCC2 sec1 | KCC2 bumet counter | KCC2 sec2 | HEK293 Tl flux | KCC2 ouabain | HEK counter2
CS(=O)(=O)C1=NSC2=NC(=O)/C(=C\c3cccn3-c3ccccc3Cl)C(=N)N21 | n | n | -5.1 | x | x | n | n | 0.023 | 0.0053 | 0.014 | u
c1ccc(-c2nc(-n3nc4ccccc4n3)nc3ccccc23)cc1 | n | n | x | n | n | x | x | x | x | x | x
CC1Cc2ccccc2N1CC(=O)Nc1ccc(S(=O)(=O)N(C)C)cc1 (stereo not drawn) | x | x | -3.9 | x | x | n | n | n | n | n | u
CC1CCN(C(=S)NC(=O)c2cccs2)CC1 | n | n | 55.5 | x | x | 0.033 | 0.0831 | u | 0.0552 | 0.069 | 0.0185
CC(C)Cc1cc(C(=O)Nc2sc3c(c2C#N)CCCC3)no1 | n | 9.9 | 4.1 | n | n | n | 0.019 | n | u | u | u
O=C(NCc1cccnc1)c1cccs1 | n | n | n | x | x | x | x | x | x | x | x
O=C(CSc1nc2[nH]ncc2c(=O)n1-c1ccc(Cl)c(Cl)c1)NCc1ccccc1Cl | n | n | n | x | x | x | x | x | x | x | x
Clc1ccc(/C=C/c2nc3ccccc3[nH]2)cc1 | n | n | n | n | n | x | x | x | x | x | x
COc1ccc(N(CC(=O)NCc2ccccc2C)S(=O)(=O)c2ccccc2[N+](=O)[O-])c(OC)c1 | n | n | n | x | x | x | x | x | x | x | x
Cc1cc(C)c(S(=O)(=O)N(C)CC(N)=O)c(C)c1 | n | n | n | n | n | x | x | x | x | x | x
O=C(NC(=S)N(CC1CCC1)CC1CCCO1)c1cccc([N+](=O)[O-])c1 (stereo not drawn) | n | n | 98.6 | x | x | 0.0435 | 0.0895 | 0.0447 | 0.0774 | 0.0755 | 0.0315
CCS(=O)(=O)N1CCN(c2ccc(Cl)cc2[N+](=O)[O-])CC1 | n | n | n | n | n | x | x | x | x | x | x
CC(C)CC(CC(C)C)=NNC(=O)c1ccc2c(c1)OCO2 | n | n | 3.9 | x | x | n | n | n | n | n | n
CC(/C=N/NC(=O)c1ccco1)=C\c1ccccc1 | n | n | n | x | x | x | x | x | x | x | x
CCc1cccc(NC(=O)C(NC(=O)C2CCCCC2)C(C)C)c1 (stereo not drawn) | n | n | n | x | x | x | x | x | x | x | x
CC1(C)COCN1S(=O)(=O)c1ccc(C(=O)Nc2nnc(-c3ccc(Cl)s3)o2)cc1 | n | n | 14.5 | n | n | u | 0.0397 | n | u | 0.0353 | n
O=C(NC(=S)Nc1ccc(N2CCOCC2)cc1)c1cccs1 | n | n | 3.15 | x | x | n | 0.0328 | n | u | n | n
Cc1ccc(Nc2nnc(SCC(=O)Nc3cccc(S(=O)(=O)NC4=NCCCCC4)c3)s2)c(C)c1 | n | n | n | n | n | n | n | n | 0.0052 | 0.017 | n
O=C(CCOc1ccccc1)Nc1nnc(-c2ccc3c(c2)OCCO3)o1 | n | n | n | x | x | x | x | x | x | x | x
O=C(N/N=C/c1ccc(-c2ccccc2)o1)c1ccccc1O | x | x | 80 | x | x | 0.025 | 0.092 | n | 0.035 | 0.052 | 0.013
O=C(c1ccc2c(c1)OCO2)C1CCCN(C(=O)c2cnn(Cc3ccccc3)c2)C1 (stereo not drawn) | n | n | x | x | x | x | x | x | x | x | x
C=CCn1c(C)cc(C(=O)CSc2nnc(Cc3ccccc3)o2)c1C | n | 9.8 | x | n | n | n | n | 0.0296 | n | 0.0169 | n
Cc1ccc(SCc2ccc(C(=O)Nc3ccccc3Br)cc2)cc1 | n | n | n | n | n | x | x | x | x | x | x
